Assays:
[1] = biological target: T1, C-X-C chemokine receptor type 2 (Homo sapiens, UniProt P25025); assay: Displacement of [125I]IL8 from human recombinant CXCR2 expressed in HEK293 membranes by SPA
T1 sequence (P25025 whole entry): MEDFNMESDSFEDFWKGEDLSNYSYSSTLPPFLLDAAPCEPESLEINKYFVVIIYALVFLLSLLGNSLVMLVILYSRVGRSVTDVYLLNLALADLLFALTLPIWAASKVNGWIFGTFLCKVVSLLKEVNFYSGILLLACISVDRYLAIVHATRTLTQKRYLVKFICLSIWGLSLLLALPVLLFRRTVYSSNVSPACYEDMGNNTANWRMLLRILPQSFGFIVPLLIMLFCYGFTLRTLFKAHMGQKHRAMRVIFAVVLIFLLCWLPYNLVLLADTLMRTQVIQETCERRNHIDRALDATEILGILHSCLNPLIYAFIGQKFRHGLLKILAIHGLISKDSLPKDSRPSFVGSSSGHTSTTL
Summary of the method: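 Human recombinant CXCR2 in HEK293 cell membranes, screened by scintillation proximity assay at the HTS stage. SPA actives were then validated in a conventional filter-wash [125I]IL8 binding assay on hrCXCR2.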

[2] = biological target: T2, C-X-C chemokine receptor type 2 (Homo sapiens) (UniProt P25025); assay: Inhibition of CXCR2 at 10 uM
T2 sequence (whole entry): T1 sequence (P25025 whole entry)

[3] = Clearance in human liver microsome; type: ADME; conditions: liver microsomes
[4] = Distribution coefficient of the compound, log D; type: physicochemical; conditions: octanol/water
[5] = Volume of distribution in iv dosed rat; type: ADME, organism-based; conditions: in vivo, read-out: Vdss
[6] = Clearance in iv dosed rat; type: ADME, organism-based; conditions: in vivo
[7] = biological target: T3, Interleukin-8 receptors, CXCR1/CXCR2 (Homo sapiens, UniProt P25025+P25024); assay: Inhibition of GROalpha-stimulated intracellular calcium mobilisation in human neutrophils by FLIPR; type: functional, cell-based
T3 sequence (P25025 whole entry): T1 sequence (P25025 whole entry)
T3 sequence (P25024 whole entry): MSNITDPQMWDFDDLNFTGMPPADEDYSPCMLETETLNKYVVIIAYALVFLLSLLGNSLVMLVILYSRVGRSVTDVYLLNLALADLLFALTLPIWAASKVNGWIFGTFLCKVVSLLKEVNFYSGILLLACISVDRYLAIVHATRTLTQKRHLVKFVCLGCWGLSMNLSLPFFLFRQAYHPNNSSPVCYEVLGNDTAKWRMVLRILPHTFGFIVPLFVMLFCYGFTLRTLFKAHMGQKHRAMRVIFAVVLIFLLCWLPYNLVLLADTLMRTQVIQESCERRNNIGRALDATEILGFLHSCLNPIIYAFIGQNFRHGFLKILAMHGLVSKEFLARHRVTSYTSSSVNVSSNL

[8] = Half life in iv dosed rat; type: ADME, organism-based; conditions: in vivo
[9] = Protein binding in plasma; type: ADME, cell-free; conditions: human, read-out: PPB (converted)
[10] = Oral bioavailability in rat; type: ADME, organism-based; conditions: in vivo

SMILES | IC50 [1] [µM] | inhibition [2] [%] | further results
CCCCCSc1nc2ncsc2c(=O)[nH]1 | 10 |  | 
Nc1nc2nc(SCc3ccccc3)nc(SCC(=O)O)c2s1 |  | < 50 | 
CC(C)(CO)Nc1nc(SCc2cccc(Oc3ccccc3)c2)nc2nc(N)sc12 | 0.05 |  | 
CCCCCSc1nc(NCCO)c2sc(N)nc2n1 | 7 |  | 
CCCCCSc1nc(NCCCO)c2sc(N)nc2n1 |  | < 50 | 
CC[C@H](CO)Nc1nc(SCc2cccc(F)c2F)nc2nc(N)sc12 | 0.0095 |  | 
CC[C@@H](CO)Nc1nc(SCc2ccccc2)nc2nc(N)sc12 | 3.9 |  | 
Nc1nc2nc(SCc3cccc(F)c3F)nc(Cl)c2s1 |  | < 50 | 
CC[C@@H](CO)Nc1nc(SCc2cccc(Oc3ccccc3)c2)nc2nc(N)sc12 | 1.4 |  | 
CCCCCSc1nc(O)c2sc(NC(C)=O)nc2n1 |  | < 50 | 
Nc1nc2nc(SCc3ccccc3)nc(N)c2s1 | 10 |  | 
Nc1nc2nc(SCc3cccc(Oc4ccccc4)c3)nc(Cl)c2s1 |  | < 50 | 
CSc1nc(O)c2sc(N)nc2n1 |  | < 50 | 
Nc1nc2nc(SCc3ccccc3)nc(Cl)c2s1 |  | < 50 | 
Nc1nc2nc(SCc3cccc(Oc4ccccc4)c3)[nH]c(=O)c2s1 | 0.48 |  | 

Now from value to compound, other results behind:

IC50 [1] [µM] | inhibition [2] [%] | SMILES | further results
 | < 50 | CCCCCSc1nc(Cl)c2sc(N)nc2n1 | 
0.35 |  | CC[C@H](CO)Nc1nc(SCc2cccc(Oc3ccccc3)c2)nc2nc(N)sc12 | 
 | < 50 | CCCCCSc1nc(O)c2sc(NC)nc2n1 | 
 | < 50 | CCCCCSc1nc(O)c2sc(Br)nc2n1 | 
1.3 |  | Nc1nc2nc(SCc3ccccc3)[nH]c(=O)c2s1 | microsomal CLint [3]: < 3 µL/min/mg
 | < 50 | CCCCCSc1nc(N(CC)CC)c2sc(N)nc2n1 | 
 | < 50 | CCSc1nc(O)c2sc(N)nc2n1 | 
0.014 |  | CC(C)(CO)Nc1nc(SCc2cccc(F)c2F)nc2nc(N)sc12 | logD [4]: 3.4; Vd [5]: 1.9 L/kg; clearance [6]: 1.5 L/h/kg; microsomal CLint [3]: 31 µL/min/mg; IC50 [7]: 0.04 µM; half-life [8]: 1.2 h; fraction unbound [9]: 0.016; bioavailability [10]: 15%
0.27 |  | Nc1nc2nc(SCc3cccc(F)c3F)[nH]c(=O)c2s1 | Vd [5]: 0.9 L/kg; clearance [6]: 0.57 L/h/kg; microsomal CLint [3]: 2 µL/min/mg; half-life [8]: 3.5 h
10 |  | CCCCCSc1nc(O)c2sc(N)nc2n1 | logD [4]: 2.9; microsomal CLint [3]: 18 µL/min/mg; IC50 [7]: 2 µM
 | < 50 | Nc1nc2nc(SCc3ccccc3)nc(SCCO)c2s1 | 
 | < 50 | CCCCCSc1nc(NC2CCCC2)c2sc(N)nc2n1 | 
 | < 50 | COC(=O)CSc1nc(SCc2ccccc2)nc2nc(N)sc12 | 
0.12 |  | CC[C@H](CO)Nc1nc(SCc2ccccc2)nc2nc(N)sc12 | Vd [5]: 2.2 L/kg; clearance [6]: 2.4 L/h/kg; microsomal CLint [3]: 6 µL/min/mg; half-life [8]: 1 h
